The source of these data is ChEMBL document CHEMBL5120853, “Tolypocladamide H and the Proposed Tolypocladamide NRPS in Tolypocladium Species” (J Nat Prod, 2022).

Molecules are shown by their SMILES. Where “and” joins values, the source holds several entries; their conditions need not be identical. Equal entries are not always repeated. Square brackets hold non-standard residues; d marks the D form. Peptide text beside a SMILES is read from it. * marks the point of attachment. Bmt = C/C=C/C[C@@H](C)[C@@H](O)[C@H](N)C(=O)O; Decanoyl = CCCCCCCCCC(=O)*; Leu(ol) = CC(C)C[C@H](N)CO; Aib = CC(C)(N)C(=O)O

For one series, the system named is Staphylococcus aureus. The series is described as follows: Antibacterial activity against Staphylococcus aureus ATCC 25923 assessed as inhibition of bacterial growth. Format: functional. The method in brief: (§1)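 Strains grown in ATCC-recommended media in culture tubes at 37 °C with shaking at 225 rpm for 3–8 h, back-diluted to about 10^6 cfu/mL, and incubated in triplicate in 384-well plates with a dilution series of test agent. DMSO vehicle served as negative control; linezolid (E. faecium) and ampicillin (S. aureus) were positive controls. MIC recorded.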

The test system of another series is Enterococcus faecium. The series is described as follows: Antibacterial activity against Enterococcus faecium ATCC BAA-2317 assessed as inhibition of bacterial growth. Format: functional. Put shortly:
as §1

For the next series, the system named is HeLa. Description: Cytotoxicity against human HeLa cells assessed as reduction in cell viability incubated for 72 hrs by CellTiter-Glo luminescent cell viability assay. The series is classed as functional, cell-based. Put shortly:
(§2)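 HUVECs (primary, limited passages) were kept in medium 200PRF with low serum growth supplement. HeLa and MCF-7 were kept in MEM with Earle's salts, L-glutamine, 10% FBS and 1% pen/strep. Cells were seeded at 5000 (HUVEC), 2000 (HeLa) or 3000 (MCF-7) per well and treated after 18 h for 72 h (final DMSO ≤0.1%). Viability read by ATP luminescence, vehicle = 100%; EC50 derived.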
Background: In ATP-based viability assays light output follows the ATP content of the culture.

A further series deals with MCF7. Description: Cytotoxicity against human MCF7 cells assessed as reduction in cell viability incubated for 72 hrs by CellTiter-Glo luminescent cell viability assay. The series is classed as functional, cell-based. The following applies: MCF7, 72 h. The method in brief:
as §2

Series [1] in a line: Cytotoxicity against HUVEC assessed as reduction in cell viability incubated for 72 hrs by CellTiter-Glo luminescent cell viability assay. Format: toxicity, cell-based. The conditions noted are these: human, HUVEC cells. Put shortly: as §2

A word on the MIC: it is the least concentration at which growth counts as inhibited. The term EC50 denotes the concentration at which the effect is half-maximal. Consider `C/C=C/C[C@@H](C)[C@@H](O)[C@H](NC(=O)[C@@H]1CCCN1C(=O)C(C)(C)NC(=O)CCCCCCCCC)C(=O)NC(C)(C)C(=O)N[C@@H](CCC(N)=O)C(=O)N[C@@H](CCC(N)=O)C(=O)NC(C)(C)C(=O)NC(C)(C)C(=O)N[C@@H](CCC(N)=O)C(=O)N[C@H](C(=O)N[C@H](CO)CC(C)C)C(C)C` (Decanoyl-[Aib]P[Bmt][Aib]QQ[Aib][Aib]QV[Leu(ol)]), for which the MIC is 11 µg/mL and 8 µM with Staphylococcus aureus; 22 µg/mL and 16 µM in the series on Enterococcus faecium. Moreover, the EC50 with HeLa was found to be 30 µM; with MCF7 it was 107 µM. Also, the EC50 at 72 h in series [1] came to 8 µM.
On to `CC(=O)NC[C@H]1CN(c2ccc(N3CCOCC3)c(F)c2)C(=O)O1` [LINEZOLID], for which, in the series on Enterococcus faecium, the MIC is 30 µg/mL and 89 µM.
